We go through 13 compounds from ChEMBL document CHEMBL1148785, “Second generation tetrahydroquinoline-based protein farnesyltransferase inhibitors as antimalarials” (J Med Chem, 2007).

Bounds are passed on as bounds.

For assay [1], the system named is Plasmodium falciparum. As to the kind of experiment: Antimalarial activity against Plasmodium falciparum K1. Format: functional. The settings on record: read-out: ED50 (the source's name). Summed up: (§1)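 Asynchronous culture in type A+ erythrocytes at 0.5% parasitemia and 0.5% hematocrit, grown in RPMI-1640 with 20% heat-inactivated human A+ plasma. Compound was serially diluted from a top final 5 µM, with DMSO vehicle as 100% growth. Plates ran 48 h at 37 °C under 5% CO2/5% O2/90% N2, then [3H]-hypoxanthine (0.3 µCi) for 24 h. Filter-harvested counts were corrected for the uninfected-RBC background. ED50 by linear regression; duplicates averaged.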

Assay [2] concerns Plasmodium falciparum. As to the kind of experiment: Antimalarial activity against Plasmodium falciparum 3D7. The settings on record: read-out: ED50 (the source's name). The assay is classed as functional. Put shortly:
as §1

In assay [3] the test system is Plasmodium falciparum. As to the kind of experiment: Inhibition of Plasmodium falciparum protein farnesyltransferase at 50 nM by scintillation proximity assay.
A short description of assay [4]: Inhibition of Plasmodium falciparum protein farnesyltransferase by scintillation proximity assay.
For assay [5], the system named is Plasmodium falciparum. As to the kind of experiment: Inhibition of Plasmodium falciparum protein farnesyltransferase at 0.5 nM by scintillation proximity assay.
Assay [6] relates to Plasmodium falciparum. As to the kind of experiment: Inhibition of Plasmodium falciparum protein farnesyltransferase at 5 nM by scintillation proximity assay.

In the case of `Cn1cnc(S(=O)(=O)N(Cc2ccsc2)C2Cc3cc(C#N)ccc3N(Cc3cncn3C)C2)c1` (configuration not stated), the EC50 worked out at 2 nM in the assay on Plasmodium falciparum [1] (Plasmodium falciparum, K1) and 12 nM in the assay with Plasmodium falciparum [2] (Plasmodium falciparum, 3D7). The compound further yielded an inhibition with Plasmodium falciparum [3] of 99%. The same compound had a concentration for half-maximal inhibition (IC50) in assay [4] of 0.4 nM.

Turning to `CCC(=O)N1CCC(CN(C2Cc3cc(C#N)ccc3N(Cc3cncn3C)C2)S(=O)(=O)c2ccccn2)CC1` (configuration not stated), the EC50 was found to be 25 nM in the assay on Plasmodium falciparum [1] (Plasmodium falciparum, K1) and 16 nM in the assay with Plasmodium falciparum [2] (Plasmodium falciparum, 3D7). The inhibition turned out to be 82% with Plasmodium falciparum [5], 99% with Plasmodium falciparum [3] and 20% in the assay with Plasmodium falciparum [6]. In addition, 0.8 nM corresponded to half-maximal inhibition in assay [4] (IC50).

For the compound `Cn1cncc1CN1CC(N(CC2CCN(S(C)(=O)=O)CC2)S(=O)(=O)c2ccccn2)Cc2cc(C#N)ccc21` (configuration not stated), the EC50 in the assay on Plasmodium falciparum [1] (Plasmodium falciparum, K1) was 50 nM; in the assay on Plasmodium falciparum [2] (Plasmodium falciparum, 3D7) it was 62 nM. The inhibition with Plasmodium falciparum [5] came out at 93%; with Plasmodium falciparum [3], 99%; with Plasmodium falciparum [6], 45%. In assay [4], half-maximal inhibition (IC50) was put at 0.9 nM.

Take `Cn1cncc1CN1CC(N(CC2CCN(C(=O)C3CC3)CC2)S(=O)(=O)c2ccccn2)Cc2cc(C#N)ccc21` (configuration not stated): the EC50 in the assay with Plasmodium falciparum [1] (Plasmodium falciparum, K1) worked out at 10 nM; in the assay with Plasmodium falciparum [2] (Plasmodium falciparum, 3D7) it was 11.5 nM. For the same compound, the figures for the inhibition in the assay on Plasmodium falciparum [5], with Plasmodium falciparum [3] and in the assay with Plasmodium falciparum [6] were 94%, 100% and 39%, respectively. In assay [4], this compound returned a 50% inhibitory concentration (IC50) of 0.75 nM.

As for `CC(=O)N1CCC(CN(C2Cc3cc(C#N)ccc3N(Cc3cncn3C)C2)S(=O)(=O)c2ccccn2)CC1` (configuration not stated), the EC50 amounted to 95 nM in the assay on Plasmodium falciparum [1] (Plasmodium falciparum, K1) and 37 nM in the assay on Plasmodium falciparum [2] (Plasmodium falciparum, 3D7). Moreover, the values for the inhibition in the assay on Plasmodium falciparum [5], in the assay with Plasmodium falciparum [3] and in the assay with Plasmodium falciparum [6] were 65%, 94% and 29%, respectively. In assay [4], the half-maximal inhibitory concentration (IC50) stood at 2.4 nM.

Regarding `Cn1cncc1CN1CC(N(CC2CCN(C(=O)c3ccc(Cl)cc3)CC2)S(=O)(=O)c2ccccn2)Cc2cc(C#N)ccc21` (configuration not stated), the EC50 was 1700 nM in the assay on Plasmodium falciparum [1] (Plasmodium falciparum, K1) and 460 nM with Plasmodium falciparum [2] (Plasmodium falciparum, 3D7). The figures for the inhibition in the assay on Plasmodium falciparum [5], in the assay with Plasmodium falciparum [3] and with Plasmodium falciparum [6] were 7%, 26% and 0%, respectively. Also, in assay [4], it took 900 nM to reach half-maximal inhibition (IC50).

With `Cn1cncc1CN1CC(N(CC2CCN(C(=O)C(C)(C)C)CC2)S(=O)(=O)c2ccccn2)Cc2cc(C#N)ccc21` (configuration not stated), the EC50 in the assay on Plasmodium falciparum [1] (Plasmodium falciparum, K1) is 75 nM; with Plasmodium falciparum [2] (Plasmodium falciparum, 3D7), 48 nM. In addition, the results for the inhibition in the assay on Plasmodium falciparum [5], with Plasmodium falciparum [3] and in the assay with Plasmodium falciparum [6] were 76%, 99% and 17%, respectively. Also, in assay [4], the IC50 was found to be 1.2 nM.

In the case of `Cn1cncc1CN1CC(N(CC2CCN(C(=O)CC(F)(F)F)CC2)S(=O)(=O)c2ccccn2)Cc2cc(C#N)ccc21` (configuration not stated), the EC50 amounted to 55 nM in the assay with Plasmodium falciparum [1] (Plasmodium falciparum, K1) and 43 nM in the assay on Plasmodium falciparum [2] (Plasmodium falciparum, 3D7). In addition, the inhibition with Plasmodium falciparum [5] is 77%; in the assay with Plasmodium falciparum [3], 98%; in the assay on Plasmodium falciparum [6] it was 30%. Moreover, the half-maximal inhibitory concentration (IC50) in assay [4] turned out to be 2 nM.

`COC(=O)N1CCC(CN(C2Cc3cc(C#N)ccc3N(Cc3cncn3C)C2)S(=O)(=O)c2ccccn2)CC1` (configuration not stated): the figures for the EC50 in the assay with Plasmodium falciparum [1] and in the assay with Plasmodium falciparum [2] were 75 nM and 95 nM, respectively. Further, the IC50 in assay [4] was 2.7 nM.

`Cn1cncc1CN1CC(N(CC(=O)NC(C)(C)C)S(=O)(=O)c2ccc(F)cc2)Cc2cc(C#N)ccc21` (configuration not stated): the EC50 is 5000 nM with Plasmodium falciparum [1] (Plasmodium falciparum, K1) and above 5000 nM in the assay with Plasmodium falciparum [2] (Plasmodium falciparum, 3D7). Also, the figures for the inhibition in the assay with Plasmodium falciparum [5], in the assay with Plasmodium falciparum [3] and in the assay with Plasmodium falciparum [6] were 30%, 71% and 33%, respectively. In addition, the concentration for half-maximal inhibition (IC50) in assay [4] was found to be 42 nM.

Regarding `Cn1cncc1CN1CC(N(CC(=O)NC(C)(C)C)S(=O)(=O)c2c[nH]cn2)Cc2cc(C#N)ccc21` (configuration not stated), the EC50 is above 5000 nM in the assay with Plasmodium falciparum [1] (Plasmodium falciparum, K1) and above 5000 nM in the assay on Plasmodium falciparum [2] (Plasmodium falciparum, 3D7). The inhibition in the assay on Plasmodium falciparum [5] was 10%; in the assay with Plasmodium falciparum [3], 15%; in the assay with Plasmodium falciparum [6], 14%. The compound further yielded a 50% inhibitory concentration (IC50) in assay [4] of 800 nM.

For the compound `Cc1cc(C(=O)N(CC(=O)OC(C)(C)C)C2Cc3cc(C#N)ccc3N(Cc3cncn3C)C2)no1` (configuration not stated), the EC50 in the assay on Plasmodium falciparum [1] (Plasmodium falciparum, K1) was above 5000 nM; in the assay on Plasmodium falciparum [2] (Plasmodium falciparum, 3D7), above 5000 nM. The compound further returned an IC50 in assay [4] above 50 nM.

In the case of `Cn1cncc1CN1CC(N(CC(=O)OC(C)(C)C)C(=O)c2ccccc2)Cc2cc(C#N)ccc21` (configuration not stated), the EC50 was above 5000 nM with Plasmodium falciparum [1] (Plasmodium falciparum, K1) and above 5000 nM in the assay with Plasmodium falciparum [2] (Plasmodium falciparum, 3D7). In addition, the IC50 in assay [4] is above 50 nM.
